# From ChEMBL document CHEMBL3877263, “Synthesis and in vitro characterization of novel fluorinated derivatives of the translocator protein 18 kDa ligand CfO-DPA-714” (Eur J Med Chem, 2017)
# Experiments:
# [1] = species: Rattus norvegicus; experiment: Displacement of [3H]flunitrazepam from CBR in rat cerebral cortex membranes at 1 uM relative to control; format: cell membranes; details: Membrane
# [2] = Intrinsic clearance in human hepatic microsomes assessed per mg protein up to 30 mins in presence of NADPH by UPLC-MS method; format: ADME; details: liver microsomes, read-out: CLH
# Summary of the method: (§1)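 Hepatic microsomes (male CD1 mouse, male Sprague-Dawley rat, or pooled human) at 0.25 mg/mL protein, substrate 0.5 µM, 1 mM NADPH; samples at 0, 5, 10, 20, 30 min, quenched with 1 volume CH3CN, centrifuged, supernatant by UPLC/HRMS. % remaining vs T0 (analyte/internal standard ratio); k from ln(% stability) vs time; InC = k/protein concentration × 1000.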
# [3] = Intrinsic clearance in Sprague-Dawley rat hepatic microsomes assessed per mg protein up to 30 mins in presence of NADPH by UPLC-MS method; format: ADME; details: liver microsomes, read-out: CLH; summary of the method: as §1
# [4] = Intrinsic clearance in CD1 mouse hepatic microsomes assessed per mg protein up to 30 mins in presence of NADPH by UPLC-MS method; format: ADME; details: liver microsomes, read-out: CLH; summary of the method: as §1
# [5] = target: Translocator protein (Rattus norvegicus, UniProt P16257); experiment: Displacement of [3H]PK11195 from TSPO in rat heart membranes after 15 mins by scintillation counting method; format: cell membranes, Membrane
# [6] = n-Octanol-buffer partition coefficient, log D of the compound at pH 7.4 by HPLC method; format: physicochemical
# Translocator protein, sequence (P16257 whole entry, looked up): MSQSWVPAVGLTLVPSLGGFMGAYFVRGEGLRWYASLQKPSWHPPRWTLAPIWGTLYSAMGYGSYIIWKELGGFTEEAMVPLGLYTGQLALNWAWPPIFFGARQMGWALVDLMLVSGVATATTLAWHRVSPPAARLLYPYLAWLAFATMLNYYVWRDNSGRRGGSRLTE
Compound,inhibition [1] [%],microsomal CLint [2] [µL/min/mg],microsomal CLint [3] [µL/min/mg],microsomal CLint [4] [µL/min/mg],Ki [5] [nM],logD [6]
CCN(CC)C(=O)Cc1c(-c2ccc(OCCF)cc2)nn2c(C)cc(C)nc12 [DPA-714],0,68,> 1000,408,,
Cc1cc(C)n2nc(-c3ccc(CCCF)cc3)c(CC(=O)N3CCCCC3)c2n1,0,424,> 1000,931,2.2,3.56
Cc1cc(C)n2nc(-c3ccc(CCCF)cc3)c(CC(=O)N3CCNCC3)c2n1,0,,,,260,0.87
Cc1cc(C)n2nc(-c3ccc(CCCF)cc3)c(CC(=O)NC3CC3)c2n1,0,,,,17,2.69
Cc1cc(C)n2nc(-c3ccc(CCCF)cc3)c(CC(=O)N3CCC3)c2n1,0,,,,32,2.73
Cc1cc(C)n2nc(-c3ccc(CCCF)cc3)c(CC(=O)N(C)C)c2n1,2,,,,15,2.68
Cc1cc(C)n2nc(-c3ccc(CCCF)cc3)c(CC(=O)N(C)Cc3cccnc3)c2n1,0,862,> 1000,> 1000,2.8,2.61
Cc1cc(C)n2nc(-c3ccc(CCCF)cc3)c(CC(=O)N(C)Cc3ccccn3)c2n1,0,270,610,947,1.2,3.16
Cc1cc(C)n2nc(-c3ccc(CCCF)cc3)c(CC(=O)N(C)Cc3ccccc3)c2n1,0,> 1000,> 1000,> 1000,0.3,3.98
CCN(CC)C(=O)Cc1c(-c2ccc(CCCF)cc2)nn2c(C)cc(C)nc12,0,241,> 1000,865,,3.51
Cc1cc(C)n2nc(-c3ccc(CCCF)cc3)c(CC(=O)N(C)CCc3ccccc3)c2n1,0,> 1000,> 1000,> 1000,1.1,4.08
Cc1cc(C)n2nc(-c3ccc(CCCF)cc3)c(CC(=O)N3CCCC3)c2n1,0,,,,26,3.04
Cc1cc(C)n2nc(-c3ccc(CCCF)cc3)c(CC(=O)N3CCOCC3)c2n1,0,,,,27,2.56
CCCN(CCC)C(=O)Cc1c(-c2ccc(CCCF)cc2)nn2c(C)cc(C)nc12,0,> 1000,> 1000,> 1000,0.26,4.39
CCCN(C)C(=O)Cc1c(-c2ccc(CCCF)cc2)nn2c(C)cc(C)nc12,0,321,> 1000,781,0.25,3.65
